Consider two molecules from publication PMC4235313 (Chemistry (Weinheim an Der Bergstrasse, Germany), 2013).

The assay addresses T1, S. aureus PBP2 (Staphylococcus aureus, UniProt Q9R744).
T1 sequence (Q9R744 1-727): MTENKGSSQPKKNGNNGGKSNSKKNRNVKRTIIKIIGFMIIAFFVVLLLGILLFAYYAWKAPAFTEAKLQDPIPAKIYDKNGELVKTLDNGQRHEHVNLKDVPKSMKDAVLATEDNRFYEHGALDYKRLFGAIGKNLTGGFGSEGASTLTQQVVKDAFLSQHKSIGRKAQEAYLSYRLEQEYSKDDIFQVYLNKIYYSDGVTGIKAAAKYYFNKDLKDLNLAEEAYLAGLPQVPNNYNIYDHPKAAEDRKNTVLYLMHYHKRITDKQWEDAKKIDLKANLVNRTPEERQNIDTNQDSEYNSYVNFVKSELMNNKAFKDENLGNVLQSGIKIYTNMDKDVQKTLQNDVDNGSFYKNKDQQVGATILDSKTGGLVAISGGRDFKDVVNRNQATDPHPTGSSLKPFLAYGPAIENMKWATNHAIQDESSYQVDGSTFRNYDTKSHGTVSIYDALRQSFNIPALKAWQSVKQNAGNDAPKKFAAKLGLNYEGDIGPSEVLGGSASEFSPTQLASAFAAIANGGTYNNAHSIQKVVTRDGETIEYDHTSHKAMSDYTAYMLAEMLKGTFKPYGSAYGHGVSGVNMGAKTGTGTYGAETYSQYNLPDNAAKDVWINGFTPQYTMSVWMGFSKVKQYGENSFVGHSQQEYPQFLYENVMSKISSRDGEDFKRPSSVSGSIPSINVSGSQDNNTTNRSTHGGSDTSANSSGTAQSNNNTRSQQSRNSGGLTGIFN
It is filed as biochemical, Staphylococcus aureus RN4220. As to conditions: for suppression of the peptidoglycan polymerization (in words): susceptible (normal lipid II analogue) and resistant (depsi-lipid II analogue) models of the PBP2 reaction, Figure 6. The gist of the method: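 N-terminal His6 S. aureus PBP2 (gene from RN4220 genomic DNA), expressed in E. coli BL21(DE3)pLysS, Ni-NTA and gel-filtration purified; 30 μg/mL in 50 mM HEPES pH 7.0, 18 mM MnCl2, 10% DMSO. Test compound series started with 4 μM [14C]-C35-lipid II or [14C]-C35-depsi-lipid II analogue, 30 °C, 4 min; SDS stop; cellulose TLC; phosphorimaging of polymerised product.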

Consider `CN[C@H](CC(C)C)C(=O)N[C@H]1C(=O)N[C@@H](CC(N)=O)C(=O)N[C@H]2C(=O)N[C@H]3C(=O)N[C@H](C(=O)N[C@H](C(=O)O)c4cc(O)cc(O)c4-c4cc3ccc4O)[C@H](O)c3ccc(c(Cl)c3)Oc3cc2cc(c3O[C@@H]2O[C@H](CO)[C@@H](O)[C@H](O)[C@H]2O[C@H]2C[C@](C)(N)[C@H](O)[C@H](C)O2)Oc2ccc(cc2Cl)[C@H]1O` [vancomycin], for which the IC50 (usually the concentration needed to halve the response being measured) was determined as 1520 nM and the “suppression of the peptidoglycan polymerization (in words)” value is recorded as “suppressed the peptidoglycan polymerization only when normal lipid II analogue was used”.
For moenomycin, the “suppression of the peptidoglycan polymerization (in words)” value is “suppressed the peptidoglycan polymerization regardless of the use of normal or depsi-lipid II analogues”.
